In ChEMBL document CHEMBL4190386, “Discovery of 6-(pyrimidin-5-ylmethyl)quinoline-8-carboxamide negative allosteric modulators of metabotropic glutamate receptor subtype 5” (Bioorg Med Chem Lett, 2018):
pIC50: −log10 of the molar value. Calls of active or inactive are those of the source. No cut-off for these calls is given here.

Tests used:
[1] = molecular target: Metabotropic glutamate receptor 5 (Rattus norvegicus) (UniProt P31424); test: Negative allosteric modulator activity at rat mGlu5 receptor expressed in HEK293A cells assessed as EC80 glutamate-induced maximum Ca2+ mobilization response at 30 uM relative to 100 uM glutamate by Fluo-4 AM dye based fluorescence assay; type: functional, cell-based
[2] = molecular target: Metabotropic glutamate receptor 5 (Rattus norvegicus, UniProt P31424); test: Negative allosteric modulator activity at rat mGlu5 receptor expressed in HEK293A cells assessed as inhibition of EC80 glutamate-induced Ca2+ mobilization by Fluo-4 AM dye based fluorescence assay; type: functional, cell-based
[3] = Metabolic stability in human hepatic S9 fraction assessed as NADPH dependent metabolism incubated for 60 mins by LC/MS analysis; type: ADME, subcellular, Liver; conditions: read-out: Drug metabolism
[4] = Metabolic stability in rat hepatic S9 fraction assessed as NADPH dependent metabolism incubated for 60 mins by LC/MS analysis; type: ADME, subcellular, Liver; conditions: read-out: Drug metabolism
[5] = Drug metabolism in rat whole blood assessed as 6-(hydroxy(pyridin-3-yl)methyl)-N-(4-methylthiazol-2-yl)quinoline-8-carboxamide formation at 37 degC incubated for 1 hr; type: ADME, tissue-based
[6] = Mean residence time in rat at 1 mg/kg, iv; type: ADME, organism-based; conditions: in vivo
Method in brief: (§1)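 Rat intravenous PK: n = 2 male Sprague-Dawley rats, 1.0 mg/kg IV in 10% ethanol/90% PEG 400. Parent and the alcohol metabolite were measured in plasma. MRT = mean residence time.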

Rattus norvegicus [7] = test: Volume of distribution at steady state in rat assessed as 6-(hydroxy(pyridin-3-yl)methyl)-N-(4-methylthiazol-2-yl)quinoline-8-carboxamide formation at 1 mg/kg, iv; type: ADME, organism-based; conditions: in vivo; method in brief: as §1
Rattus norvegicus [8] = test: Half life in rat assessed as 6-(hydroxy(pyridin-3-yl)methyl)-N-(4-methylthiazol-2-yl)quinoline-8-carboxamide formation at 1 mg/kg, iv; type: ADME, organism-based; conditions: in vivo; method in brief: as §1
[9] = Volume of distribution at steady state in rat at 1 mg/kg, iv; type: ADME, organism-based; conditions: in vivo, read-out: Vdss; method in brief: as §1
Rattus norvegicus [10] = test: Mean residence time in rat assessed as 6-(hydroxy(pyridin-3-yl)methyl)-N-(4-methylthiazol-2-yl)quinoline-8-carboxamide formation at 1 mg/kg, iv; type: ADME, organism-based; conditions: in vivo; method in brief: as §1
[11] = Half life in rat at 1 mg/kg, iv; type: ADME, organism-based; conditions: in vivo; method in brief: as §1
[12] = Drug metabolism in rat whole blood treated with N-(4-methylthiazol-2-yl)-6-nicotinoylquinoline-8-carboxamide assessed as compound formation at 37 degC incubated for 1 hr; type: ADME, tissue-based
in vitro [13] = conditions: rat, plasma
in vitro [14] = conditions: human, plasma
[15] = molecular target: Metabotropic glutamate receptor 5 (Homo sapiens) (UniProt P41594); test: Negative allosteric modulation of human mGlu5 receptor expressed in HEK293A cells assessed as reduction in glutamate-induced calcium mobilization at 10 uM by Fluo-4--AM dye based fluorescence assay; type: functional, cell-based
[16] = molecular target: Metabotropic glutamate receptor 6 (Rattus norvegicus) (UniProt P35349); test: Negative allosteric modulation of rat mGlu6 receptor expressed in HEK cells harboring GIRK assessed as reduction in glutamate-induced thallium flux at 10 uM preincubated for 5 mins followed by glutamate addition measured after 2 mins by BTC-AM-dye based fluorescence assay; type: functional, cell-based
[17] = molecular target: Metabotropic glutamate receptor 4 (Rattus norvegicus) (UniProt P31423); test: Negative allosteric modulation of rat mGlu4 receptor expressed in HEK cells harboring GIRK assessed as reduction in glutamate-induced thallium flux at 10 uM preincubated for 5 mins followed by glutamate addition measured after 2 mins by BTC-AM-dye based fluorescence assay; type: functional, cell-based
[18] = molecular target: Metabotropic glutamate receptor 8 (Rattus norvegicus) (UniProt P70579); test: Negative allosteric modulation of rat mGlu8 receptor expressed in HEK cells harboring GIRK assessed as reduction in glutamate-induced thallium flux at 10 uM preincubated for 5 mins followed by glutamate addition measured after 2 mins by BTC-AM-dye based fluorescence assay; type: functional, cell-based
[19] = molecular target: Metabotropic glutamate receptor 7 (Rattus norvegicus) (UniProt P35400); test: Negative allosteric modulation of rat mGlu7 receptor expressed in HEK cells harboring GIRK assessed as reduction in L-AP4-induced thallium flux at 10 uM preincubated for 5 mins followed by glutamate addition measured after 2 mins by BTC-AM-dye based fluorescence assay; type: functional, cell-based
[20] = molecular target: Metabotropic glutamate receptor 2 (Rattus norvegicus) (UniProt P31421); test: Negative allosteric modulation of rat mGlu2 receptor expressed in HEK cells harboring GIRK assessed as reduction in glutamate-induced thallium flux at 10 uM preincubated for 5 mins followed by glutamate addition measured after 2 mins by BTC-AM-dye based fluorescence assay; type: functional, cell-based
[21] = molecular target: Metabotropic glutamate receptor 3 (Rattus norvegicus) (UniProt P31422); test: Negative allosteric modulation of rat mGlu3 receptor expressed in HEK cells harboring GIRK assessed as reduction in glutamate-induced thallium flux at 10 uM preincubated for 5 mins followed by glutamate addition measured after 2 mins by BTC-AM-dye based fluorescence assay; type: functional, cell-based
[22] = molecular target: Metabotropic glutamate receptor 1 (Rattus norvegicus) (UniProt P23385); test: Negative allosteric modulation of rat mGlu1 receptor expressed in HEK293 cells assessed as reduction in glutamate-induced calcium mobilization at 10 uM preincubated for 2.3 mins followed by glutamate addition measured after 2.6 mins by Fluo-4--AM dye based fluorescence assay; type: functional, cell-based
Chain of Metabotropic glutamate receptor 1 (Rattus norvegicus) (P23385 19-1199 limits assumed): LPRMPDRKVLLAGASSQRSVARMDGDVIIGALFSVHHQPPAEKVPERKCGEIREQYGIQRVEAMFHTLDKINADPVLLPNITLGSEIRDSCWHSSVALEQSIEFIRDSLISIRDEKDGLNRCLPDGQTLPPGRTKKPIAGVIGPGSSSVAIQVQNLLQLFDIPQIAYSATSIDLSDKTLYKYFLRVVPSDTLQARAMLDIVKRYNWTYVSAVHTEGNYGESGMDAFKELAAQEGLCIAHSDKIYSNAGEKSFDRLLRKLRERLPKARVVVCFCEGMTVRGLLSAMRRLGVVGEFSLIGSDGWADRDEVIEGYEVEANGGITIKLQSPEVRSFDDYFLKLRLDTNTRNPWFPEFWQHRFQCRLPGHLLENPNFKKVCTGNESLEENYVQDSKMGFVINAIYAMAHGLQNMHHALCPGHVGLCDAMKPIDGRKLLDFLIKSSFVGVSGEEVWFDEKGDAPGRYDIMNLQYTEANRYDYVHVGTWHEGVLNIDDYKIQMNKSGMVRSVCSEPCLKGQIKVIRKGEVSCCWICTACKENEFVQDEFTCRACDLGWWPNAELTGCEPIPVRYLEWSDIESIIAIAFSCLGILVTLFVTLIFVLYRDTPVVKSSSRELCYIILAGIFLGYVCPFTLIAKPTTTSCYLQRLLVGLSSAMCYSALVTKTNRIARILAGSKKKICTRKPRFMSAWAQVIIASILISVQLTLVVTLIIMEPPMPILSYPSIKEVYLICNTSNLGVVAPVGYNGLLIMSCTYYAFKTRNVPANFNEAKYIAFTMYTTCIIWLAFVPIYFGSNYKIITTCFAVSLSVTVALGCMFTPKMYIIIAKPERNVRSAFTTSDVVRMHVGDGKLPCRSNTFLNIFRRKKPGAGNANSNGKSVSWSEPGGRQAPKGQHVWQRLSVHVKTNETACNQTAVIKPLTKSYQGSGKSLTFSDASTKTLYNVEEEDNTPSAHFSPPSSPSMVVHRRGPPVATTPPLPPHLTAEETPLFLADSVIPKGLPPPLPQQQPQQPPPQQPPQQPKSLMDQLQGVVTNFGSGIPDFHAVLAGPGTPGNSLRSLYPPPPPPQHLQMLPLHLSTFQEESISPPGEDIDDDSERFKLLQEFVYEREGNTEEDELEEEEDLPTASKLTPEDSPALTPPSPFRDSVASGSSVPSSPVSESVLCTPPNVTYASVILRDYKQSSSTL

Chain of Metabotropic glutamate receptor 5 (P31424 whole entry): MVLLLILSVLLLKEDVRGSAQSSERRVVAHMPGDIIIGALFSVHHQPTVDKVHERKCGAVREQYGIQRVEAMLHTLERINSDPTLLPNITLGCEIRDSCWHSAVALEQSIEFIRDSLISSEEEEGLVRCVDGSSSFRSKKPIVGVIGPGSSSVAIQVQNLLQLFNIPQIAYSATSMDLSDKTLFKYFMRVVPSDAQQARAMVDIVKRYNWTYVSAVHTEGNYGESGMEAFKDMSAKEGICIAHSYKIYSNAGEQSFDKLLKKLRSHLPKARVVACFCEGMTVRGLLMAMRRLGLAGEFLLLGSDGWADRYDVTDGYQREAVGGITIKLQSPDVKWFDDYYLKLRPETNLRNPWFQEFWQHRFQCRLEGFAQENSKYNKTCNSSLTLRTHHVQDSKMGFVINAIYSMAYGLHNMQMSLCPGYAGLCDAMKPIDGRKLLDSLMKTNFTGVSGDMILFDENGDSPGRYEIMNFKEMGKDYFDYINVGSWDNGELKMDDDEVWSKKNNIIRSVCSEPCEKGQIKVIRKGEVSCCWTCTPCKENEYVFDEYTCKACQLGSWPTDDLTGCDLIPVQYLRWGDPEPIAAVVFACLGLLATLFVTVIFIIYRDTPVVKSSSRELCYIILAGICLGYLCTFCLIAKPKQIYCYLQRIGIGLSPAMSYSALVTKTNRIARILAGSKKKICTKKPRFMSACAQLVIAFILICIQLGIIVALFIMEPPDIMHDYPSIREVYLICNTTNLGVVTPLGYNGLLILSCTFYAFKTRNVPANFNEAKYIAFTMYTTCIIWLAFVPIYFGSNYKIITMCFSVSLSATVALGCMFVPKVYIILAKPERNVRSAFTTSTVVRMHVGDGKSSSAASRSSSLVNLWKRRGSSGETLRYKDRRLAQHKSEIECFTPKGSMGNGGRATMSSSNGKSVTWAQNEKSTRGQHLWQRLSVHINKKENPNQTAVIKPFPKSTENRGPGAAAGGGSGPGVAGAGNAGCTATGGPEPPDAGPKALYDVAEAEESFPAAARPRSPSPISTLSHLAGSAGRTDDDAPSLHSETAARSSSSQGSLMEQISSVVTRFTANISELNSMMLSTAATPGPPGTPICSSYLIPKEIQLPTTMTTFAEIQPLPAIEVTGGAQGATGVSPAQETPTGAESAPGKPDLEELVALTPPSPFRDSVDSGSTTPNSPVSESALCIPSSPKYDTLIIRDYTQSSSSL
Chain of Metabotropic glutamate receptor 5 (Rattus norvegicus) (P31424 21-1203 limits assumed): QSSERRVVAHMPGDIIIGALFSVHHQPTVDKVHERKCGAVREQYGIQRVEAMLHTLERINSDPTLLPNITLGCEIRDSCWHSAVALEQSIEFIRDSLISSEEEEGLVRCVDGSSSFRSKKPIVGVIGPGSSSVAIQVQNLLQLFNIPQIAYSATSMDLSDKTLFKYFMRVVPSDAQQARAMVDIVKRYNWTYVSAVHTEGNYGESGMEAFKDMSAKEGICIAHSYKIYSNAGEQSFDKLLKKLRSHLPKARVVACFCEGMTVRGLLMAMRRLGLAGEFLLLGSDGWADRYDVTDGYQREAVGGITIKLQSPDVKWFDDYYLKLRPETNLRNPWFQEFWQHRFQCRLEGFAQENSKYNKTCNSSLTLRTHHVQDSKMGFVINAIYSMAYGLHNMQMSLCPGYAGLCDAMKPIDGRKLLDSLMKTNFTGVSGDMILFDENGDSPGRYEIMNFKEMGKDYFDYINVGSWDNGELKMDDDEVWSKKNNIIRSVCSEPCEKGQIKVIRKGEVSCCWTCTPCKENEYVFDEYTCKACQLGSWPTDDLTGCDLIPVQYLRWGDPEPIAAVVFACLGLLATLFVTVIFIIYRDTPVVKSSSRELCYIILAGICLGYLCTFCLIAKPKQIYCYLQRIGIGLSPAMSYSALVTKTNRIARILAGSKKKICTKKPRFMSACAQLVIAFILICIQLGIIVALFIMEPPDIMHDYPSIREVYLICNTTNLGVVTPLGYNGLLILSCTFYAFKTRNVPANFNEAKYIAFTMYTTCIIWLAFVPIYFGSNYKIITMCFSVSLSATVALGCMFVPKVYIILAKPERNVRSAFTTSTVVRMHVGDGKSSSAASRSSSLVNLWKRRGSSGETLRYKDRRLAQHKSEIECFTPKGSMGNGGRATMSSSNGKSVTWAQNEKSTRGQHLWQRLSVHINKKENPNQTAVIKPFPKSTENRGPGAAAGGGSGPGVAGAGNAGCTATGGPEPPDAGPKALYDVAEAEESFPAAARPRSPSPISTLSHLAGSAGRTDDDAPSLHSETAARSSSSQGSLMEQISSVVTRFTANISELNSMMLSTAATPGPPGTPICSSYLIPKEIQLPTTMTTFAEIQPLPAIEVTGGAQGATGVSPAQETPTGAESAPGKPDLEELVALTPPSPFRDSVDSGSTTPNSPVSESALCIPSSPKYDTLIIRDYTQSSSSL
Chain of Metabotropic glutamate receptor 7 (Rattus norvegicus) (P35400 whole entry): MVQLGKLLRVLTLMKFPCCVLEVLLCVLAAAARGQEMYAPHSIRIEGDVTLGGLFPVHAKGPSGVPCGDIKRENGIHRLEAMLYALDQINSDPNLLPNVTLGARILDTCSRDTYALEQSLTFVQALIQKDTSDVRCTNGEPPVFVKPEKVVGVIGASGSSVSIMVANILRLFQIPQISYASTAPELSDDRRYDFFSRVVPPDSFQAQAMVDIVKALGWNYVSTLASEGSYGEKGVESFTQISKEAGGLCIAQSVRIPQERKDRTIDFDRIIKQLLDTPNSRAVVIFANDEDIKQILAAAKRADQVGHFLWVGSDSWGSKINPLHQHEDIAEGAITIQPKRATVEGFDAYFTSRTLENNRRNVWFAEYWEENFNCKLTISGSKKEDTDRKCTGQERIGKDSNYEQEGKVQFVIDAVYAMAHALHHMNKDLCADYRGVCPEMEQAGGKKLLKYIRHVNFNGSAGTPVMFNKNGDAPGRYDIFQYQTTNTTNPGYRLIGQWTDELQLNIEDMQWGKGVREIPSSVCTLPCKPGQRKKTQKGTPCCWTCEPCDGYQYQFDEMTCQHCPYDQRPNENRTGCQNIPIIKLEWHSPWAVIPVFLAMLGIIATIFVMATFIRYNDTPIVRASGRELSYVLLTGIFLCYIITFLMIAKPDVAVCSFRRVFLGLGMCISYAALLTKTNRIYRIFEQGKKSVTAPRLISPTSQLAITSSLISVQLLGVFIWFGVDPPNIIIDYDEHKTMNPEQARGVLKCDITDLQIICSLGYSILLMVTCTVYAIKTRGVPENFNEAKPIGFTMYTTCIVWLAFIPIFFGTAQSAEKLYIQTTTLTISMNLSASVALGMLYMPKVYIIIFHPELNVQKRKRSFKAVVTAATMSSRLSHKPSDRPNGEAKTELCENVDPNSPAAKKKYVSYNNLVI

Structure (SMILES) | %max [1] [%] | pIC50 [2] | also measured
COc1cccc(NC(=O)c2cc(C(F)(F)c3cncnc3)cc3cccnc23)n1 | 7.1 | 5.79 | 
O=C(Nc1nc(C2CC2)cs1)c1cc(C(F)(F)c2cncnc2)cc2cccnc12 | 3 | 6.25 | 
Cc1csc(NC(=O)c2cc(C(F)c3cncnc3)cc3cccnc23)n1 (centres undefined) | 1.7 | 6.42 | metabolised at 1 h [3]: 27%; metabolised at 1 h [4]: 55%
Cc1cccc(NC(=O)c2cc(C(=O)c3cncnc3)cc3cccnc23)n1 | 1.5 | 6.38 | 
Cc1csc(NC(=O)c2cc(C(=O)c3cncnc3)cc3cccnc23)n1 | 1.3 | 6.76 | Drug metabolism [5]: Metabolite_Detected; MRT [6]: 19 min; Vdss (Rattus norvegicus [7]): 10 L/kg; t1/2 (Rattus norvegicus [8]): 171 min; Vd [9]: 50 L/kg; MRT (Rattus norvegicus [10]): 107 min; half-life [11]: 30 min
Cc1csc(NC(=O)c2cc(C(O)c3cncnc3)cc3cccnc23)n1 (centres undefined) |  | < 5.00 | Drug uptake [12]: Active
O=C(Nc1ccc(F)cn1)c1cc(C(F)(F)c2cncnc2)cc2cccnc12 | 4.5 | 6.41 | 
CCc1cccc(NC(=O)c2cc(C(F)(F)c3cncnc3)cc3cccnc23)n1 | 7.8 | 5.44 | 
Cc1cccc(NC(=O)c2cc(C(F)(F)c3cncnc3)cc3cccnc23)n1 | 2.7 | 5.96 | 
N#Cc1ccnc(NC(=O)c2cc(C(F)(F)c3cncnc3)cc3cccnc23)c1 |  | < 4.52 | 
O=C(Nc1ccc(F)cn1)c1cc(Oc2cncc(F)c2)cn2ncnc12 |  |  | fraction unbound at 4 h, 5 µM (in vitro [13]): 0.066; fraction unbound at 4 h, 5 µM (in vitro [14]): 0.071
O=C(Nc1ccc(F)cn1)c1cc(C(F)c2cncnc2)cc2cccnc12 (centres undefined) | 1.5 | 6.66 | 
Cc1csc(NC(=O)c2cc(C(C)c3cncnc3)cc3cccnc23)n1 (centres undefined) | 1.4 | 6.23 | 
Cc1csc(NC(=O)c2cc(C(F)(F)c3cncnc3)cc3cccnc23)n1 |  |  | inhibition [15]: Active; inhibition [16]: inactive; inhibition [17]: inactive; inhibition [18]: inactive; inhibition [19]: inactive; inhibition [20]: inactive; inhibition [21]: inactive; inhibition [22]: inactive
O=C(c1cncnc1)c1cc(C(=O)Nc2cccc(F)n2)c2ncccc2c1 | 12.5 | < 5.00 | 
O=C(c1cncnc1)c1cc(C(=O)Nc2ccc(F)cn2)c2ncccc2c1 | 2.7 | 6.07 | 

Further lines, with some results ahead:

%max [1] [%] | pIC50 [2] | Structure (SMILES) | also measured
3 | 6.17 | Cc1ccc(NC(=O)c2cc(C(F)(F)c3cncnc3)cc3cccnc23)nc1 | 
1.5 | 5.82 | CC(c1cncnc1)c1cc(C(=O)Nc2ccc(F)cn2)c2ncccc2c1 (centres undefined) | 
 | < 4.52 | COc1ccnc(NC(=O)c2cc(C(F)(F)c3cncnc3)cc3cccnc23)c1 | 
 | 8.10 | O=C(Nc1ccc(F)cn1)c1cc(Oc2cncc(F)c2)cc2cccnc12 | 
2.9 | 5.46 | COC(c1cncnc1)c1cc(C(=O)Nc2ccc(F)cn2)c2ncccc2c1 (centres undefined) | 
 | < 4.52 | N#Cc1ccc(NC(=O)c2cc(C(F)(F)c3cncnc3)cc3cccnc23)nc1 | 
1.8 | 5.76 | COC(c1cncnc1)c1cc(C(=O)Nc2nc(C)cs2)c2ncccc2c1 (centres undefined) | 
44 | < 5.00 | Cc1ccnc(NC(=O)c2cc(C(F)(F)c3cncnc3)cc3cccnc23)c1 | 
